In brackets after ≈: the same amount, converted by molar mass. Several values for one entry are separate records, joined by “and”; a condition that tells them apart may be missing. Identical values can stand only once.
Assays:
Vero [1] = experiment: Compound was evaluated for antiviral activity against Herpes Simplex Virus (HSV-2 strain MS) in vero cells in exp. No. 1; format: functional, Chlorocebus sabaeus
In short: (§1)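 Inhibition of virus-induced cytopathogenic effect was measured in Vero cells infected with TK⁺ HSV-1 strain 377 or TK⁺ HSV-2 strain MS, using a modified Ehrlich method. Activity is given as a virus rating, which weights both the degree of CPE inhibition and the cytotoxicity of the compound. Potency is given as the minimum inhibitory concentration (MIC₅₀).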

Vero [2] = experiment: Compound was evaluated for antiviral activity against Herpes Simplex Virus (HSV-2 strain MS) in vero cells in exp. No. 2; format: functional, Chlorocebus sabaeus; in short: as §1
Vero [3] = experiment: Compound was evaluated for antiviral activity against Herpes Simplex Virus (HSV-2 strain MS) in vero cells in exp. No. 3; format: functional, Chlorocebus sabaeus; in short: as §1
Vero [4] = experiment: Compound was tested for the inhibition of the replication of herpes simplex virus (HSV-I strain 377) in vero cells of in exp. No. 1; format: functional; settings: Chlorocebus sabaeus; in short: as §1
Vero [5] = experiment: Compound was evaluated for antiviral activity against Herpes Simplex Virus (HSV-1 strain 377) in vero cells in exp. No. 1; format: functional, Chlorocebus sabaeus; in short: as §1
Vero [6] = experiment: Compound was evaluated for antiviral activity against Herpes Simplex Virus (HSV-1 strain 377) in vero cells in exp. No. 2; format: functional, Chlorocebus sabaeus; in short: as §1
Vero [7] = experiment: Compound was tested for the inhibition of the replication of herpes simplex virus (HSV-2 strain MS) in vero cells in exp. No. 1; format: functional; settings: Chlorocebus sabaeus; in short: as §1
Vero [8] = experiment: (§2) Compound was tested for the inhibition of the replication of herpes simplex virus (HSV-2 strain MS) in vero cells in exp. No. 2; format: functional; settings: Chlorocebus sabaeus; in short: as §1
Vero [9] = experiment: Compound was tested for the inhibition of the replication of herpes simplex virus (HSV-2 strain MS) in vero cells in exp. No. 3; format: functional; settings: Chlorocebus sabaeus; in short: as §1
Vero [10] = experiment: Compound was tested for the inhibition of the replication of herpes simplex virus (HSV-I strain 377) in vero cells in exp. No. 1; format: functional; settings: Chlorocebus sabaeus; in short: as §1
Vero [11] = experiment: Compound was tested for the inhibition of the replication of herpes simplex virus (HSV-I strain 377) in vero cells in exp. No. 2; format: functional; settings: Chlorocebus sabaeus; in short: as §1
Vero [12] = experiment: Compound was tested for the inhibition of the replication of herpes simplex virus (HSV-I strain 377) in vero cells in exp. No. 3; format: functional; settings: Chlorocebus sabaeus; in short: as §1
Vero [13] = experiment: Compound was evaluated for antiviral activity against Herpes Simplex Virus (HSV-1 strain 377) in vero cells in exp. No. 3; format: functional, Chlorocebus sabaeus; in short: as §1
Vero [14] = experiment: Compound was evaluated for antiviral activity against Herpes Simplex Virus (HSV-2 strain MS) in vero cells in exp. no. 3; format: functional, Chlorocebus sabaeus; in short: as §1
Vero [15] = experiment: Compound was evaluated for antiviral activity against Herpes Simplex Virus (HSV-1 strain 377) in vero cells in exp. no. 3; format: functional, Chlorocebus sabaeus; in short: as §1
Vero [16] = experiment: Compound was tested for the inhibition of the replication of herpes simplex virus (HSV-I strain 377) in vero cells in exp. no. 3; format: functional; settings: Chlorocebus sabaeus; in short: as §1
Vero [17] = experiment: Compound was evaluated for antiviral activity against Herpes Simplex Virus (HSV-1 strain 377) in vero cells in exp. no.1; format: functional, Chlorocebus sabaeus; in short: as §1
Vero [18] = experiment: Compound was evaluated for antiviral activity against Herpes Simplex Virus (HSV-2 strain MS) in vero cells in exp. no.2; format: functional, Chlorocebus sabaeus; in short: as §1
Vero [19] = experiment: Compound was tested for the inhibition of the replication of herpes simplex virus (HSV-2 strain MS) in vero cells in exp. no.2; format: functional; settings: Chlorocebus sabaeus; in short: as §1
Vero [20] = experiment: Compound was tested for the inhibition of the replication of herpes simplex virus (HSV-I strain 377) in vero cells in exp. no.1; format: functional; settings: Chlorocebus sabaeus; in short: as §1
Vero [21] = experiment: as §2; format: functional; settings: Chlorocebus sabaeus; in short: as §1; remark: listed apart in the source
Vero [22] = experiment: Compound was evaluated for antiviral activity against Herpes Simplex virus (HSV-1 strain 377) in exp. no. 2; format: functional, Chlorocebus sabaeus
Vero [23] = experiment: Compound was evaluated for antiviral activity against Herpes Simplex virus (HSV-2 strain MS) in exp. no. 1; format: functional, Chlorocebus sabaeus
Vero [24] = experiment: Compound was evaluated for antiviral activity against Herpes Simplex virus (HSV-2 strain MS) in exp. no. 2; format: functional, Chlorocebus sabaeus
Vero [25] = experiment: Compound was tested for the inhibition of the replication of herpes simplex virus (HSV-I strain 377) in vero cells of in exp. no. 1; format: functional; settings: Chlorocebus sabaeus; in short: as §1
Vero [26] = experiment: Compound was tested for the inhibition of the replication of herpes simplex virus (HSV-I strain 377) in vero cells of in exp. no. 2; format: functional; settings: Chlorocebus sabaeus; in short: as §1
Vero [27] = experiment: Compound was evaluated for antiviral activity against Herpes Simplex Virus (HSV-1 strain 377) in vero cells in exp. no. 1; format: functional, Chlorocebus sabaeus; in short: as §1
Vero [28] = experiment: Compound was tested for the inhibition of the replication of herpes simplex virus (HSV-2 strain MS) in vero cells in exp. no.1; format: functional; settings: Chlorocebus sabaeus; in short: as §1
Vero [29] = experiment: Compound was tested for the inhibition of the replication of herpes simplex virus (HSV-I strain 377) in vero cells in exp. no. 1; format: functional; settings: Chlorocebus sabaeus; in short: as §1
Oryctolagus cuniculus [30] = species: Oryctolagus cuniculus; experiment: Compound was tested for the inhibition of the replication of herpes simplex virus in vero cells of HSV-2 strain MS in rabbit kidney cells; format: functional
Oryctolagus cuniculus [31] = species: Oryctolagus cuniculus; experiment: Compound was evaluated for antiviral activity against HSV-2 strain MS in rabbit kidney cells; format: functional
Oryctolagus cuniculus [32] = species: Oryctolagus cuniculus; experiment: Compound was evaluated for antiviral activity against Herpes Simplex Virus (HSV-1 strain 377) in rabbit kidney cells; format: functional
Oryctolagus cuniculus [33] = species: Oryctolagus cuniculus; experiment: Compound was tested for the inhibition of the replication of herpes simplex virus (HSV-I strain 377) in rabbit kidney cells; format: functional

With Nc1ncnc2c1ncn2[C@@H]1O[C@H](CO)[C@@H](O)[C@@H]1O [VIDARABINE] the VR (Vero [1]) was 1.7, the VR (Vero [2]) was 1.3 and the VR (Vero [3]) was 1.2. The MIC50 (Vero [4]) was 18 µg/mL (≈ 67.4 µM), the VR (Vero [5]) was 2.1 and the VR (Vero [6]) was 2. The MIC50 (Vero [7]) was 22 µg/mL and 80 µM, the MIC50 (Vero [8]) was 45 µg/mL and 170 µM and the MIC50 (Vero [9]) was 24 µg/mL and 90 µM. The MIC50 (Vero [10]) was 70 µM (≈ 18.7 µg/mL), the MIC50 (Vero [11]) was 15 µg/mL and 60 µM and the MIC50 (Vero [12]) was 5 µg/mL and 20 µM. The VR (Vero [13]) was 2.4.
With C[Si](C)(C)CCc1cn([C@H]2C[C@H](O)[C@@H](CO)O2)c(=O)[nH]c1=O the VR (Vero [14]) was 0.1, the VR (Vero [15]) was 0.5 and the MIC50 (Vero [16]) was 320 µg/mL and 980 µM.
With C#Cc1cn(C2CC(O)C(CO)C2)c(=O)[nH]c1=O (stereo not given) the VR (Vero [17]) was 0.9, the VR (Vero [18]) was 1.1 and the MIC50 (Vero [19]) was 210 µg/mL and 830 µM. The MIC50 (Vero [20]) was 250 µg/mL and 990 µM.
CC(=O)OC[C@H]1O[C@@H](n2cc(C#C[Si](C)(C)C)c(=O)[nH]c2=O)C[C@@H]1OC(C)=O gave a VR (Vero [14]) of 0 and a VR (Vero [15]) of 0.
For CCc1cn([C@H]2C[C@H](O)[C@@H](CO)O2)c(=O)[nH]c1=O [EDOXUDINE], the VR (Vero [2]) was 2.2, the VR (Vero [6]) was 2.3 and the MIC50 (Vero [8]) was 37 µg/mL (≈ 144 µM). The MIC50 (Vero [11]) was 20 µg/mL and 80 µM and the MIC50 (Vero [21]) was 140 µM (≈ 35.9 µg/mL).
Work on CCc1cn(C2CC(O)C(CO)C2)c(=O)[nH]c1=O (stereo not given) yielded a VR (Vero [22]) of 2.1, a VR (Vero [23]) of 1.1 and a VR (Vero [24]) of 1.1. The MIC50 (Vero [25]) was 45 µg/mL (≈ 177 µM), the MIC50 (Vero [26]) was 70 µg/mL and 270 µM and the VR (Vero [27]) was 2.4. For the same compound, the MIC50 (Vero [28]) was 230 µg/mL and 890 µM, the MIC50 (Vero [19]) was 180 µg/mL and 700 µM and the MIC50 (Vero [29]) was 170 µM (≈ 43.2 µg/mL).
Cc1cn([C@@H]2C[C@H](CO)[C@@H](O)C2)c(=O)[nH]c1=O gave an MIC50 (Oryctolagus cuniculus [30]) of 7 µg/mL (≈ 29.1 µM), a VR (Oryctolagus cuniculus [31]) of 3.2 and a VR (Oryctolagus cuniculus [32]) of 5.4. For the same compound, the MIC50 (Oryctolagus cuniculus [33]) was 0.8 µg/mL (≈ 3.33 µM).
